# proCasp3 act = activates human procaspase-3. P42574. recombinant procaspase-3 D3A, Ac-DEVD-pNA absorbance 405 nm. activation, % at 8.5 µM. 330,000 compounds, 0.11% hits. AID 463141;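 active = activation above the mean of all tested compounds plus 3 SD, cut at about 21% in these data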;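 note: 0% = DMSO alone and 100% = DMSO wells spiked with extra 5 µM PC-3 D3A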
# Target sequence (P42574 whole entry D9A/D28A/D175A): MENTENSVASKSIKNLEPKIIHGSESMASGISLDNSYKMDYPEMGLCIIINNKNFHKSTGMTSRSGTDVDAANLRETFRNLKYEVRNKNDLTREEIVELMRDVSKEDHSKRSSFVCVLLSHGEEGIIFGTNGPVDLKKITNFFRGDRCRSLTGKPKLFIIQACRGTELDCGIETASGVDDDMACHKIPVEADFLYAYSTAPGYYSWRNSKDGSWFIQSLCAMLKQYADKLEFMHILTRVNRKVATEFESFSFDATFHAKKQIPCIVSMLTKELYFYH
#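 Assay system – Procaspase-3 D3A mutant · Benchmarks – DMSO low control, extra-enzyme high control · Technique – 405 nm absorbance of p-nitroaniline, reads at 0 and 120 min · Doses – 8.5 µM nominal · Measure – % activation between DMSO and enzyme-spiked controls · Also added – Ac-DEVD-pNA chromogenic peptide substrate · Schedule – 1 h compound preincubation, 2 h substrate hydrolysis at 25 °C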
# procasp7 counter = counter-screen: procaspase-7 (human) activation. activation, % at 8.5 µM. recombinant procaspase-7, Ac-DEVD-pNA absorbance 405 nm; D23A/D198A/D206A triple mutant, cannot self-cleave; scale: DMSO 0, 5 µM enzyme 100. P55210. 330,000 compounds, 0.093% hits. AID 463210;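 active = percent activation above the screen-wide mean plus 3 SD, cut at about 25% in these data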
#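 System: Procaspase-7 triple mutant (PC-7 D3A); measure: % activation from two-timepoint absorbance difference, scaled to controls; times: 1 h compound preincubation, 2 h substrate cleavage, 25 °C; also added: Ac-DEVD-pNA substrate, 400 µM as added; measured by: Epi-absorbance of released pNA at 405 nm, two timepoints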
# UBC13 inh = inhibitors of human UBC13 polyubiquitin chain formation. TR-FRET. inhibition, % at 20 µM. 330,000 compounds, 0.47% hits. AID 485273; in the data active = inhibition above about 45%, passing the limit was not always enough
# Target sequence (P61088 whole entry, looked up): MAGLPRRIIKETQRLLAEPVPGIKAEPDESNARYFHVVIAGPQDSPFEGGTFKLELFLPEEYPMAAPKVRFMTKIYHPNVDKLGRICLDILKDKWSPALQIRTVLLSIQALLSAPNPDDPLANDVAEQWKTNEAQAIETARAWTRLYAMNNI
# IDE cell inh = cellular human IDE inhibition. P14735. HEK cells, FAbetaB cleavage, fluorescence polarization. inhibition, % at 5.59 µM. 320,000 compounds, 0.41% hits. AID 434962;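 active = percent inhibition above the average of all tested compounds plus 3 SD, set per screening campaign, cut at about 16% in these data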;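 note: IDE supplied by intact live HEK cells; FP after avidin binding of uncleaved biotin substrate so inhibition keeps polarization high; 0% = DMSO wells and 100% = 60 µM reference IDE inhibitor Ii1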
# IDE act = boosts human insulin-degrading enzyme activity in HEK cells; P14735; FAbeta-B cleavage, fluorescence polarization; 0% vehicle, 100% cell-free pure enzyme wells; activation, % at 5.96 µM; 340,000 compounds, 0.073% hits; AID 493087;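 active = activation above the mean of all tested compounds plus 3 SD, set per screening campaign, cut at about 17% in these data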
# PHOSPHO1 block = inhibitors of human PHOSPHO1 phosphatase | recombinant PHOSPHO1, absorbance phosphatase assay | inhibition, % at 13.3 µM | 290,000 compounds, 1.1% hits; in the data active = inhibition above about 60%
# * hit, by the source's call; x = no result shown. Compounds with a hit are over-represented: about 1.9% of the library has one in this group of screens.
SMILES,proCasp3 act,procasp7 counter,UBC13 inh,IDE cell inh,IDE act,PHOSPHO1 block
Clc1ccccc1-c1nn2c(-c3ccncc3)nnc2s1,-8,-1,7,6,-2,72*
CN(C(=O)CN(C)S(=O)(=O)c1ccc(F)cc1)c1c(N)n(Cc2ccccc2)c(=O)[nH]c1=O,-19,-3,-7,-1,4,x
Oc1c(C(c2ccco2)N2CCOCC2)sc2ncnn12 (stereo unspecified),3,-5,4,-1,1,90*
CCOC(=O)c1ccc(S(=O)(=O)Nc2cc(S(=O)(=O)Nc3ccc(OC)cc3)ccc2O)cc1,7,5,-31,-2,0,x
Cc1ccc(-c2ccc(/C=N\NC(=O)C3C(=O)NCC3c3ccccc3)o2)cc1Cl (stereo unspecified),-2,9,-2,1,-2,60*
NC(=O)C[n+]1cccc2ccccc21,-2,4,-10,-8,4,94*
C[C@H](CO)N1C[C@H](C)[C@@H](CN(C)S(C)(=O)=O)Oc2ccc(NC(=O)CCN3CCOCC3)cc2C1=O,-2,27*,0,4,3,x
Nn1c(Cc2cccc3ccccc23)nnc1SCn1nnc2ccccc2c1=O,0,0,-2,9,-2,87*
N#Cc1c(-c2ccccc2)nc(SCC(=O)N2c3ccccc3Sc3ccccc32)[nH]c1=O,-5,-5,18,3,5,8
COc1cc(C(=O)CSc2nnc(-c3ccc(O)cc3)n2CC2CCCO2)ccc1NC(C)=O (stereo unspecified),-7,6,-6,6,-5,79*
O=C(COc1ccccc1-c1ccccc1)NN=C1CCCC1,5,5,-10,-3,-1,61*
COC(=O)C1=C(C(=O)OC)[C@@H]2Nc3ccccc3[C@@]23C[C@@H](C(=O)OC)N=C3N1,-1,-13,0,-3,5,31
COC(=O)C1(Cc2cc(-c3ccc([N+](=O)[O-])cc3)no2)CCN(C(=O)OC(C)(C)C)CC1,8,-8,10,1,2,x
Cc1ccc(-n2nc3c(=O)n(C(C)C(=O)NCc4ccc(Cl)cc4)nc(C)c3c2C)cc1 (stereo unspecified),4,5,-2,2,1,27
O=c1c2c(-c3ccccc3)csc2nc2c3ccccc3c(NCCN3CCOCC3)nn12,x,x,x,x,18*,-25
CC(C)(C)c1ccc(C(=O)NC(=S)NCc2ccco2)cc1,-7,-4,3,-3,-2,37
N#CCC(=O)Nc1ccc(C(=O)OCC(=O)N2CCN(C(=O)c3ccco3)CC2)cc1,1,-8,-15,0,5,x
COc1ccc(CC(=O)N(Cc2ccccc2)c2ccc(C)cc2)cc1OC,3,7,-2,-3,6,25
CSCc1ccc(C(=O)NCC(c2cccs2)N2CCOCC2)cc1 (stereo unspecified),0,4,-3,5,3,x
COc1ccc(-c2sc3cc(OC)c(OC)cc3c2-c2ccc(O)cc2)cc1,3,0,10,-2,2,x
COc1cccc2c1C(=O)c1c(O)c3c(c(O)c1C2=O)C[C@@](O)(C(C)=O)C[C@@H]3O[C@H]1C[C@H](N)[C@H](O)[C@H](C)O1,x,x,x,x,19*,-4
Cc1cccc(C(=O)N=c2sccn2C)c1[N+](=O)[O-],0,4,-3,-6,3,42
CC1(C)CC(=O)C2=C(C1)Nc1[nH]c(=S)[nH]c(=O)c1C2c1ccccc1 (stereo unspecified),-6,-14,10,-4,-4,96*
CCOC(=O)c1ccc2c(c1)n(CCO)c(C)[n+]2CC,-13,-5,11,1,4,90*
C#CCOCCOCCOCCNc1nc(N2CCN(C(=O)[C@H](CCCCN)n3cc(CC(C)O)nn3)CC2)nc(N2CCN(C(=O)[C@H](Cc3ccc(O)cc3)n3cc(CCO)nn3)CC2)n1 (stereo partly specified),x,x,x,x,-4,x
SMILES,proCasp3 act,procasp7 counter,UBC13 inh,IDE cell inh,IDE act,PHOSPHO1 block
O=C(NCCCN1CCN(CCCNC(=O)c2cccc(Cl)c2)CC1)c1cccc(Cl)c1,10,5,25,-3,5,-12
O=C(O)CCNC(=O)/C(=C/C=C/c1ccccc1)NC(=O)c1ccccc1,6,4,-16,4,1,-1
Cc1cc(O)ccc1Nc1nc2ccccc2nc1Nc1ccc(O)cc1C,1,-15,23,1,6,97*
COc1cc(OC)c2c(-c3ccccc3)cc(=O)oc2c1C(CCN1CCCCC1)c1ccc2c(c1)OCO2 (stereo unspecified),-4,4,25,1,1,13
Cc1nn(C)c(C)c1C(C)NC(=O)c1cc(COc2ccc(F)c(F)c2)on1 (stereo unspecified),-10,6,-1,-2,0,31
O=C1/C(=C/c2ccc(O)cc2)SC(=S)N1Cc1cccnc1,-10,-7,-42,22*,-19,-6
O=C(C[C@@H]1C/C=C\C[C@H](NC(=O)OCC2c3ccccc3-c3ccccc32)C(=O)OC[C@H]2CCCN2C1=O)NCCO,2,-2,-8,6,-5,x
CC(C)(C)c1nc(S(=O)(=O)c2ccc(Cl)cc2)c(N2CCOCC2)o1,10,4,-7,11,-1,63*
C=CCNC(=S)NNC(=O)c1cccn(Cc2ccc(Cl)c(Cl)c2)c1=O,1,-1,1,0,-4,78*
Cc1cc(C(=O)N/N=C/c2cc(N=Nc3ccccc3)ccc2O)n[nH]1,18,26*,x,8,-8,-16
Cc1ccc(OCC(=O)Nc2ccc(N(C)C)cc2)cc1,6,9,-2,4,2,81*
NC(=S)N/N=C/c1ccc(-c2cc(Cl)ccc2Cl)o1,-8,-11,-4,-2,-4,93*
COc1ccc(OCc2cc(C(=O)N(C)C3CCOC3)no2)c(Cl)c1 (stereo unspecified),1,10,-4,-5,-2,27
NC(=O)c1nsc(C(=O)N(c2ccccc2)C(C(=O)NCC2CCCO2)c2ccc(F)cc2)c1N (stereo unspecified),1,6,22,-3,3,31
CCc1cc(=O)oc2cc(C)cc(OC(C)C(=O)NCCN3CCOCC3)c12 (stereo unspecified),4,6,5,1,-2,24
COc1ccc(-n2c(-c3ccc(Br)cc3)c[n+]3c2CCCCC3)cc1,10,-1,10,-2,x,68*
CCc1nnc(NC(=O)CN2C(=O)c3ccccc3C2=O)s1,-6,-13,-11,3,9,74*
COc1cccc(-c2sc3ccc(OC)cc3c2C#CC2(O)CCCCC2)c1,0,-6,17,-1,4,x
COc1ccc(CCNC(=O)COC(=O)c2ccc(F)c(S(=O)(=O)N3CCOCC3)c2)cc1,-7,8,-1,-3,3,x
COc1ccc(Cc2nc3ccc(C(=O)N4C[C@@H](C)O[C@@H](C)C4)cc3o2)cc1OC,2,-8,2,2,2,64*
CCN(CC)c1ccc(-c2sc(Nc3ccccc3)n[n+]2-c2ccc(F)cc2)cc1,-10,-15,11,2,-7,4
